These results are taken from ChEMBL document CHEMBL3272141, “Potential long-acting anticonvulsants. 2. Synthesis and activity of succinimides containing an alkylating group on nitrogen or at the 3 position” (J Med Chem, 1977).

SMILES strings stand for the structures. Activity calls are given as the source filed them. The calls are words filed in the database; no cut-off is given here.

Assay [1] relates to Mus musculus. As to the kind of experiment: Anticonvulsant activity against metrazole-induced seizures in Carworth Farms No.1 mouse up to 300 mg/kg. In kind it is functional, organism-based. Also on record: dose 300 mg/kg. An outline of the steps:
(§1)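 Male Carworth Farms No. 1 mice were used, with the highest dose tested being 300 mg/kg.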

Assay [2] concerns Mus musculus. As to the kind of experiment: Anticonvulsant activity against maximal electroshock-induced seizures in Carworth Farms No.1 mouse up to 300 mg/kg. Also on record: dose 300 mg/kg. In kind it is functional, organism-based. Summed up: as §1

With `O=C(CCl)Nc1ccc(CCN2C(=O)CC(c3ccccc3)C2=O)cc1` (stereo not drawn), the outcome with Mus musculus [1] and in the assay on Mus musculus [2] was inactive.

As to `CC(=O)Nc1ccc(CCN2C(=O)CC(c3ccccc3)C2=O)cc1` (stereo not drawn), the result in the assay on Mus musculus [1] and in the assay with Mus musculus [2] was inactive.

On to `O=C(CCl)N1C(=O)CC(c2ccccc2)C1=O` (stereo not drawn), for which the result in the assay with Mus musculus [1] and with Mus musculus [2] was inactive.

On to `N#CCN1C(=O)CC(c2ccccc2)C1=O` (stereo not drawn), for which the outcome in the assay with Mus musculus [1] and in the assay with Mus musculus [2] was inactive.

Take `CN1C(=O)C(CCNC(=O)CCl)C(C)(c2ccccc2)C1=O` (stereo not drawn): the result in the assay on Mus musculus [1] and in the assay with Mus musculus [2] was inactive.

As to `O=C1CC(c2ccccc2)C(=O)N1CCc1ccccc1` (stereo not drawn), the outcome in the assay on Mus musculus [1] and in the assay on Mus musculus [2] was inactive.

For the molecule `O=C1C=CC(=O)N1CCN1C(=O)CC(c2ccccc2)C1=O` (stereo not drawn), the result in the assay with Mus musculus [1] and in the assay with Mus musculus [2] was inactive.

Turning to `NCCN1C(=O)CC(c2ccccc2)C1=O` (stereo not drawn), the result with Mus musculus [1] and in the assay on Mus musculus [2] was inactive.

As to `O=C(O)/C=C\C(=O)NCCN1C(=O)CC(c2ccccc2)C1=O` (stereo not drawn), the result in the assay with Mus musculus [1] and in the assay on Mus musculus [2] was inactive.

Turning to `Nc1ccc(CCN2C(=O)CC(c3ccccc3)C2=O)cc1` (stereo not drawn), the outcome with Mus musculus [1] and in the assay with Mus musculus [2] was inactive.

Take `O=C(CCl)NCCCN1C(=O)CC(CCCNC(=O)CCl)(c2ccccc2)C1=O` (stereo not drawn): the result in the assay on Mus musculus [1] and with Mus musculus [2] was inactive.

In the case of `O=C(O)/C=C\C(=O)Nc1ccc(CCN2C(=O)CC(c3ccccc3)C2=O)cc1` (stereo not drawn), the outcome with Mus musculus [1] and in the assay with Mus musculus [2] was inactive.

Take `O=C1CC(c2ccccc2)C(=O)N1CCc1ccc(N2C(=O)C=CC2=O)cc1` (stereo not drawn): the outcome in the assay with Mus musculus [1] and in the assay on Mus musculus [2] was inactive.

For the molecule `O=C(CCl)NCCN1C(=O)CC(c2ccccc2)C1=O` (stereo not drawn), the result in the assay with Mus musculus [1] and in the assay on Mus musculus [2] was inactive.
